Tests used:
[1] = target: T1, N-lysine methyltransferase KMT5A (Homo sapiens, UniProt Q9NQR1)
T1 sequence (Q9NQR1 whole entry): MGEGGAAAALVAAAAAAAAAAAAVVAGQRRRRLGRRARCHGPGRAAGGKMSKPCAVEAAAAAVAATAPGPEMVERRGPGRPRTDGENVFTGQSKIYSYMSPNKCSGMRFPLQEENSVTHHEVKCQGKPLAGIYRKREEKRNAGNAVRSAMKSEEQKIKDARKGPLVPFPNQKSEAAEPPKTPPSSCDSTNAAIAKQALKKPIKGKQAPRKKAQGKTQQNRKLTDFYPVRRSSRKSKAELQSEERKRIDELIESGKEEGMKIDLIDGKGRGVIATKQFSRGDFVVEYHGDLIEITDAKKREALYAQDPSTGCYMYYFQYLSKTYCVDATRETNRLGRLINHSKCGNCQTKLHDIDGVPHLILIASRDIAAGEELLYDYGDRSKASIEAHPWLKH

[2] = target: T1, N-lysine methyltransferase KMT5A; remark: listed apart in the source
[3] = target: Protein arginine N-methyltransferase 1 (Homo sapiens, UniProt Q99873); experiment: Inhibition of PRMT1 (unknown origin) assessed as incorporation of tritium-labeled methyl group to lysine or arginine residues of peptide substrate by radioactive assay
Summary of the method: (§1)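 Enzymes (PRMT5 as PRMT5-MEP50 complex, MLL1 as MLL1 complex) in 20 μL reactions with 3H-SAM and substrates near each enzyme's Km; compound at 100 nM to 100 μM. Stopped with 7.5 M guanidine HCl, diluted in 20 mM Tris pH 8.0, incubated 1 h on streptavidin FlashPlate, read as CPM. No-compound CPM was 100% activity; no-enzyme CPM was 0% background.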

[4] = target: N-lysine methyltransferase SMYD2 (Homo sapiens, UniProt Q9NRG4); experiment: Inhibition of SMYD2 (unknown origin) assessed as incorporation of tritium-labeled methyl group to lysine or arginine residues of peptide substrate by radioactive assay
Chain of N-lysine methyltransferase SMYD2 (Q9NRG4 whole entry): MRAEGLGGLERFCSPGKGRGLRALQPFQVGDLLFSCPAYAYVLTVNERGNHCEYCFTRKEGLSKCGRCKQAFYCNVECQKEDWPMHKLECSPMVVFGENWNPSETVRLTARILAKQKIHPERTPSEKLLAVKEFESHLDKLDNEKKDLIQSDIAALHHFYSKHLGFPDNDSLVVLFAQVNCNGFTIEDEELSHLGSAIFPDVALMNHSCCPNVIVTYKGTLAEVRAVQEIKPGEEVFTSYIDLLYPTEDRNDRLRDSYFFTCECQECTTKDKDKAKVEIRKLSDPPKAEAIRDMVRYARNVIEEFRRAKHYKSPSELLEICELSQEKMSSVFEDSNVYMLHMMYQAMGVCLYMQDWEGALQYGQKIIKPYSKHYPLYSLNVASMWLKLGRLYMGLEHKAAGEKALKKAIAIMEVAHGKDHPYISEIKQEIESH
Summary of the method: as §1

[5] = target: Protein arginine N-methyltransferase 5 (Homo sapiens, UniProt O14744); experiment: Inhibition of PRMT5 (unknown origin) assessed as incorporation of tritium-labeled methyl group to lysine or arginine residues of peptide substrate by radioactive assay
Summary of the method: as §1

[6] = target: Histone-lysine N-methyltransferase KMT5C (Homo sapiens, UniProt Q86Y97); experiment: Inhibition of SUV420H2 (unknown origin) assessed as incorporation of tritium-labeled methyl group to lysine or arginine residues of peptide substrate by radioactive assay
Chain of Histone-lysine N-methyltransferase KMT5C (Q86Y97 whole entry): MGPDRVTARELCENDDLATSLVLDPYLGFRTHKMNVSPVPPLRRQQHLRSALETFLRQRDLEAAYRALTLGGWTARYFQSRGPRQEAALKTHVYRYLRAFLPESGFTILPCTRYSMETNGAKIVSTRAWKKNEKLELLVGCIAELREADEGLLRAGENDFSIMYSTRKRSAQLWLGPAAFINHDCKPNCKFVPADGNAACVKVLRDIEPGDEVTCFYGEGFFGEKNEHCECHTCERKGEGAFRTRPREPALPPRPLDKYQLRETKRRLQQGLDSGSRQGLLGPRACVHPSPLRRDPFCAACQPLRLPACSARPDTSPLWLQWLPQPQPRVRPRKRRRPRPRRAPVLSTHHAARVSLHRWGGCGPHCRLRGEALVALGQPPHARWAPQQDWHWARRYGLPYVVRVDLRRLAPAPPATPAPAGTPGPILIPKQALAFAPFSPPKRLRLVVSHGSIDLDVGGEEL
Summary of the method: as §1

[7] = target: T2, Histone-lysine N-methyltransferase SETD7 (Homo sapiens, UniProt Q8WTS6); experiment: Inhibition of SETD7 (unknown origin) assessed as incorporation of tritium-labeled methyl group to lysine or arginine residues of peptide substrate by radioactive assay
T2 sequence (Q8WTS6 whole entry): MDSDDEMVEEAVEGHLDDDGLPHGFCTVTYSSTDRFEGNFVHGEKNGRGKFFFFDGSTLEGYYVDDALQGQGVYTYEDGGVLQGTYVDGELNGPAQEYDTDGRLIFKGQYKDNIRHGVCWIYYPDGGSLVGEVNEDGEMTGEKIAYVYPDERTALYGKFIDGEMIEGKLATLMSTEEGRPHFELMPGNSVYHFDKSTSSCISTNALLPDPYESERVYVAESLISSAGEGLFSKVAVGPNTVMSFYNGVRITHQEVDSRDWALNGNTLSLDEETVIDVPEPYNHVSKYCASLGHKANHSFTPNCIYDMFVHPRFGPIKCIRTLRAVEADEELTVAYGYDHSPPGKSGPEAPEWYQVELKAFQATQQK
Summary of the method: as §1

[8] = target: Histone-lysine N-methyltransferase SUV39H2 (Homo sapiens, UniProt Q9H5I1); experiment: Inhibition of SUV39H2 (unknown origin) assessed as incorporation of tritium-labeled methyl group to lysine or arginine residues of peptide substrate by radioactive assay
Summary of the method: as §1

[9] = target: Histone-lysine N-methyltransferase SETDB1 (Homo sapiens, UniProt Q15047); experiment: Inhibition of SETDB1 (unknown origin) assessed as incorporation of tritium-labeled methyl group to lysine or arginine residues of peptide substrate by radioactive assay
Summary of the method: as §1

[10] = target: Histone-lysine N-methyltransferase KMT5B (Homo sapiens, UniProt Q4FZB7); experiment: Inhibition of SUV420H1 (unknown origin) assessed as incorporation of tritium-labeled methyl group to lysine or arginine residues of peptide substrate by radioactive assay
Summary of the method: as §1

[11] = target: Protein arginine N-methyltransferase 3 (Homo sapiens, UniProt O60678); experiment: Inhibition of PRMT3 (unknown origin) assessed as incorporation of tritium-labeled methyl group to lysine or arginine residues of peptide substrate by radioactive assay
Summary of the method: as §1

[12] = target: Histone-lysine N-methyltransferase 2A (Homo sapiens, UniProt Q03164); experiment: Inhibition of MLL1 (unknown origin) assessed as incorporation of tritium-labeled methyl group to lysine or arginine residues of peptide substrate by radioactive assay
Chain of Histone-lysine N-methyltransferase 2A (Q03164 1-2718 limits assumed): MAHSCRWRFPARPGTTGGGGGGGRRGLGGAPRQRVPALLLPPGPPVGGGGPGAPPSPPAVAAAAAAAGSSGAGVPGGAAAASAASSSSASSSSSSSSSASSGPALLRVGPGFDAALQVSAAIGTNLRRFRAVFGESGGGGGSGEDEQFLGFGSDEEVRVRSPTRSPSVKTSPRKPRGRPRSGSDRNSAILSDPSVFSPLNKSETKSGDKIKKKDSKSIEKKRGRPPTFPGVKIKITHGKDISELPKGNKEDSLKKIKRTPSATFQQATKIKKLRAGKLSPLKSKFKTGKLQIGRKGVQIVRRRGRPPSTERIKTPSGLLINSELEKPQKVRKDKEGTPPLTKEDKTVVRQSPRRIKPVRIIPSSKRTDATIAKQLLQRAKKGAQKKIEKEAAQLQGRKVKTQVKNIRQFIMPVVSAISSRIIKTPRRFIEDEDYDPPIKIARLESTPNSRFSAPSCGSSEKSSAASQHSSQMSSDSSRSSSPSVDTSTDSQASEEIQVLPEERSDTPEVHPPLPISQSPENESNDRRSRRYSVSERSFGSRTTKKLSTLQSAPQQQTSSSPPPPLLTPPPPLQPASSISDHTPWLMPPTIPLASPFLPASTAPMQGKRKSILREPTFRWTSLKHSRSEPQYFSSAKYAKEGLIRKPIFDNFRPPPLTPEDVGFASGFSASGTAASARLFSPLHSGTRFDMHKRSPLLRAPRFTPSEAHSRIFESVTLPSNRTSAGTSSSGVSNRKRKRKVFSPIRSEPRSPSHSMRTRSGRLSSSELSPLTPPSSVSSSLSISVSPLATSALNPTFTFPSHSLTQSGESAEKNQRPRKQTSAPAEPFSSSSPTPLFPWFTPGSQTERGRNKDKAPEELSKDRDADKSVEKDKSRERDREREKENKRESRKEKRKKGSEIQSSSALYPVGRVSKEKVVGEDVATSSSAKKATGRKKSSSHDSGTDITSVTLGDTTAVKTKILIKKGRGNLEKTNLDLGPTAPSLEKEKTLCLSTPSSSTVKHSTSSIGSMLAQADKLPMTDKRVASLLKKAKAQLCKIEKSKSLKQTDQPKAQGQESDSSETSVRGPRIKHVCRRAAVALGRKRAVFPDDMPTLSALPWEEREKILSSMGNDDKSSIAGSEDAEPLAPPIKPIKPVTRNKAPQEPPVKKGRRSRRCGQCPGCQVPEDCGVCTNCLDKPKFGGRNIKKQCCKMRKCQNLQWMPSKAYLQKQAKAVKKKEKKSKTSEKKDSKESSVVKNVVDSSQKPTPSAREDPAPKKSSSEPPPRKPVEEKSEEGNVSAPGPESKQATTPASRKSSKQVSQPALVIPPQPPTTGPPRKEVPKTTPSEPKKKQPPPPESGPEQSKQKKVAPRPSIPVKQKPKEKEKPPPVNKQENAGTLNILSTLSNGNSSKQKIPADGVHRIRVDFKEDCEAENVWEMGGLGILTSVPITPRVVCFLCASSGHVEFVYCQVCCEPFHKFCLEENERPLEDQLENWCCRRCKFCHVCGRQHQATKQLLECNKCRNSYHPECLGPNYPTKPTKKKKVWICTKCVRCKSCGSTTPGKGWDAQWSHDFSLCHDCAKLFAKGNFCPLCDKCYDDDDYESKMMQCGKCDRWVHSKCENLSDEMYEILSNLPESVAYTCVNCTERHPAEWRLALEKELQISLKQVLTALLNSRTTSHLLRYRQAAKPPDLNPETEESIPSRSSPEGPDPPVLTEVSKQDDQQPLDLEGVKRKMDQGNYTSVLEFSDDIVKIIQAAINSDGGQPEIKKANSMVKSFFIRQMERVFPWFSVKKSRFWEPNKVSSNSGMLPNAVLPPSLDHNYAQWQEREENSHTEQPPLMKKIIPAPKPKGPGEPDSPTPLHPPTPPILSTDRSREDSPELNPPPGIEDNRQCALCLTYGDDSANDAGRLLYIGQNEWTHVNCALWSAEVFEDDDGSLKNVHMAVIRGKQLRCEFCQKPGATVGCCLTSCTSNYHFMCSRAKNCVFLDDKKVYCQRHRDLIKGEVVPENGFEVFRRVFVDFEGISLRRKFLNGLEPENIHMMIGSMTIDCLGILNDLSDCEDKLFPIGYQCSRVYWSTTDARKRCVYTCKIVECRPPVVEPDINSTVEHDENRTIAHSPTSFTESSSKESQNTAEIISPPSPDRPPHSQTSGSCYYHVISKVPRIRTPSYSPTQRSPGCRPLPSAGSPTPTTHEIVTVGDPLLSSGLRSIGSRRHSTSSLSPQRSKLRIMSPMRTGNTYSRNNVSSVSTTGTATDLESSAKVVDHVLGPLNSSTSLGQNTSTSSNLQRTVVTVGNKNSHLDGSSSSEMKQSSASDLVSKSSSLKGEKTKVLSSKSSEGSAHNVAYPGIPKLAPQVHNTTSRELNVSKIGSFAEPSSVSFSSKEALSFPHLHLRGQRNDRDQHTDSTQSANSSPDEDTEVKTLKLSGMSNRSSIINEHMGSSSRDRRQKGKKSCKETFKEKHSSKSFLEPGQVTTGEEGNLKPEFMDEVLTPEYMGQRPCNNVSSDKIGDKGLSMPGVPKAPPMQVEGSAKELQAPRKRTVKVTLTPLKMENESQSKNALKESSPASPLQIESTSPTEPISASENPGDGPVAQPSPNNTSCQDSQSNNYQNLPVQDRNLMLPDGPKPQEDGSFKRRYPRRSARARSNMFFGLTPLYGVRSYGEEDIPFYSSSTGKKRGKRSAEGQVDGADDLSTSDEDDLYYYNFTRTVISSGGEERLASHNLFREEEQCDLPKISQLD
Chain of Histone-lysine N-methyltransferase 2A (Q03164 2719-3969 limits assumed): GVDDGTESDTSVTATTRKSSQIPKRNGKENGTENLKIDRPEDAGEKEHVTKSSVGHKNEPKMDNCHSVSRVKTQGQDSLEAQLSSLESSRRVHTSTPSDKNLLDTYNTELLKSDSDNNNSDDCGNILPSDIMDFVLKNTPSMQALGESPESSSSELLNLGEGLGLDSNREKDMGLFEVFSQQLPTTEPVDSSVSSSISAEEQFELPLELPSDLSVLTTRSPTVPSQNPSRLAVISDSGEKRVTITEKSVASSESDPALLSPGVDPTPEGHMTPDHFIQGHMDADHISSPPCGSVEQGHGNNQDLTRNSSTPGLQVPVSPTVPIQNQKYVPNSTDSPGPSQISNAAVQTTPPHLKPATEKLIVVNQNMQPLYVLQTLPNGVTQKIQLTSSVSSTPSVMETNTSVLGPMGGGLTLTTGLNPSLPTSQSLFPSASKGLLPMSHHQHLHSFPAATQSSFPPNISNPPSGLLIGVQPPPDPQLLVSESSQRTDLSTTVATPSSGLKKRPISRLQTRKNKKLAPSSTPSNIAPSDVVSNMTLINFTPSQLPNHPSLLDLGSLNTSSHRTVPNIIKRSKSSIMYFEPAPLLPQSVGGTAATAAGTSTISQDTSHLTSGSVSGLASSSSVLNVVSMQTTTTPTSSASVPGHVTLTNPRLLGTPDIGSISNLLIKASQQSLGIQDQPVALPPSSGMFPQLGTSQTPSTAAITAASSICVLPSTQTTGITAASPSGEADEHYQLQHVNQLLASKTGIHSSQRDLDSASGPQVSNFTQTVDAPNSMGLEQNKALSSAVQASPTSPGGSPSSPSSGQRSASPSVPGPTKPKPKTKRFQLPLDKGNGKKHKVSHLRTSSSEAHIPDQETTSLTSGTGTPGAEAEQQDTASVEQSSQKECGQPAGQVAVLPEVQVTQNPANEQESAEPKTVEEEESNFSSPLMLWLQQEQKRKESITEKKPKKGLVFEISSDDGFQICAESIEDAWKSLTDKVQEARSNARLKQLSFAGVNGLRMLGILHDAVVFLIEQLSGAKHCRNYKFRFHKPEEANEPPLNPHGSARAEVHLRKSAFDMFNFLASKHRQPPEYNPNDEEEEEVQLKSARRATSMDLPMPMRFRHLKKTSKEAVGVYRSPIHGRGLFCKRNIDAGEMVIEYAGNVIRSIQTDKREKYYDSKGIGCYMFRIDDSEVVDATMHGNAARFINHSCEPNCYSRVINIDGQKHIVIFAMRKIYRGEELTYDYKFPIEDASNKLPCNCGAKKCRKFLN
Summary of the method: as §1

[13] = target: T3, Histone-lysine N-methyltransferase EHMT2 (Homo sapiens, UniProt Q96KQ7); experiment: Inhibition of G9a (unknown origin) assessed as incorporation of tritium-labeled methyl group to lysine or arginine residues of peptide substrate by radioactive assay
T3 sequence (Q96KQ7 whole entry): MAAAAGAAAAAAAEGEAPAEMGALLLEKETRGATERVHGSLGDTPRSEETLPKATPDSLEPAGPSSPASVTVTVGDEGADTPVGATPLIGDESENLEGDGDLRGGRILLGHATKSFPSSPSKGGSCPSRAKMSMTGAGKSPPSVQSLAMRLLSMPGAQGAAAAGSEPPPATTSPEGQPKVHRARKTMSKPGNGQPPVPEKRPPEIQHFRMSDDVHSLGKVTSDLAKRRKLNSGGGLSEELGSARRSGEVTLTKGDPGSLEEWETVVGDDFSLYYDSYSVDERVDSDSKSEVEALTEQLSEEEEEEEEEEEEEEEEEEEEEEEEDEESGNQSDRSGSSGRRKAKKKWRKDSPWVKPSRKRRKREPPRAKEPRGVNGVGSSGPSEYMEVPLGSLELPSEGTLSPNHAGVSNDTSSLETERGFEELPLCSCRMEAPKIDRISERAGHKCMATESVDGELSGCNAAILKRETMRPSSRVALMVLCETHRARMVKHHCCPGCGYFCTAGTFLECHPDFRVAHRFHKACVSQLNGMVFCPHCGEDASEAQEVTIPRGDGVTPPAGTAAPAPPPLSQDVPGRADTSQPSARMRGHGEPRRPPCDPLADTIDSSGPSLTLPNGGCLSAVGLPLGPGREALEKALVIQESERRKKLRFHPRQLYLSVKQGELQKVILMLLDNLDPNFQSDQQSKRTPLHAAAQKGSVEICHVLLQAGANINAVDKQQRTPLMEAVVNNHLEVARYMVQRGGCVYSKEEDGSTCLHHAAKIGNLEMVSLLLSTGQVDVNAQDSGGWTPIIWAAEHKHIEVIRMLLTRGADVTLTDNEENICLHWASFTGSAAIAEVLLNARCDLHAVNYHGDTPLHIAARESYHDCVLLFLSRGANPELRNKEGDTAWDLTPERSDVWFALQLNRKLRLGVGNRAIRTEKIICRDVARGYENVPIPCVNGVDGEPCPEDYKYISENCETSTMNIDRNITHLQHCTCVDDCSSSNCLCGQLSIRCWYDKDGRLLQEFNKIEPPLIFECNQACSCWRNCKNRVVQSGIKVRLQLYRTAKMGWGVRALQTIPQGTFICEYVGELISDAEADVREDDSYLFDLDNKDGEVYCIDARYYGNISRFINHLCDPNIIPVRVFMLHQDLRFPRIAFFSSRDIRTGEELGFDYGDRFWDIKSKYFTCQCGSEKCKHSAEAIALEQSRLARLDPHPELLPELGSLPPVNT
Summary of the method: as §1

[14] = target: Histone-lysine N-methyltransferase, H3 lysine-79 specific (Homo sapiens, UniProt Q8TEK3); experiment: Inhibition of DOT1L (unknown origin) by filter-based assay
Summary of the method: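 Filter-format tritium assay: 20 μL reaction with 3H-SAM and substrates near Km, compound at 100 nM to 100 μM, incubated 1 h at room temperature. Precipitated with 10% TCA on filter plates, washed twice with 10% TCA and once with ethanol, scintillant added, CPM counted. No-compound CPM was 100% activity; no-enzyme CPM was 0%.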

[15] = target: DNA (cytosine-5)-methyltransferase 1 (Homo sapiens, UniProt P26358); experiment: Inhibition of DNMT1 (unknown origin) assessed as using dsDNA substrate by radioactive assay
[16] = target: T4, Histone-lysine N-methyltransferase EHMT1 (Homo sapiens, UniProt Q9H9B1); experiment: Inhibition of GLP (unknown origin) assessed as incorporation of tritium-labeled methyl group to lysine or arginine residues of peptide substrate by radioactive assay
T4 sequence (Q9H9B1 whole entry): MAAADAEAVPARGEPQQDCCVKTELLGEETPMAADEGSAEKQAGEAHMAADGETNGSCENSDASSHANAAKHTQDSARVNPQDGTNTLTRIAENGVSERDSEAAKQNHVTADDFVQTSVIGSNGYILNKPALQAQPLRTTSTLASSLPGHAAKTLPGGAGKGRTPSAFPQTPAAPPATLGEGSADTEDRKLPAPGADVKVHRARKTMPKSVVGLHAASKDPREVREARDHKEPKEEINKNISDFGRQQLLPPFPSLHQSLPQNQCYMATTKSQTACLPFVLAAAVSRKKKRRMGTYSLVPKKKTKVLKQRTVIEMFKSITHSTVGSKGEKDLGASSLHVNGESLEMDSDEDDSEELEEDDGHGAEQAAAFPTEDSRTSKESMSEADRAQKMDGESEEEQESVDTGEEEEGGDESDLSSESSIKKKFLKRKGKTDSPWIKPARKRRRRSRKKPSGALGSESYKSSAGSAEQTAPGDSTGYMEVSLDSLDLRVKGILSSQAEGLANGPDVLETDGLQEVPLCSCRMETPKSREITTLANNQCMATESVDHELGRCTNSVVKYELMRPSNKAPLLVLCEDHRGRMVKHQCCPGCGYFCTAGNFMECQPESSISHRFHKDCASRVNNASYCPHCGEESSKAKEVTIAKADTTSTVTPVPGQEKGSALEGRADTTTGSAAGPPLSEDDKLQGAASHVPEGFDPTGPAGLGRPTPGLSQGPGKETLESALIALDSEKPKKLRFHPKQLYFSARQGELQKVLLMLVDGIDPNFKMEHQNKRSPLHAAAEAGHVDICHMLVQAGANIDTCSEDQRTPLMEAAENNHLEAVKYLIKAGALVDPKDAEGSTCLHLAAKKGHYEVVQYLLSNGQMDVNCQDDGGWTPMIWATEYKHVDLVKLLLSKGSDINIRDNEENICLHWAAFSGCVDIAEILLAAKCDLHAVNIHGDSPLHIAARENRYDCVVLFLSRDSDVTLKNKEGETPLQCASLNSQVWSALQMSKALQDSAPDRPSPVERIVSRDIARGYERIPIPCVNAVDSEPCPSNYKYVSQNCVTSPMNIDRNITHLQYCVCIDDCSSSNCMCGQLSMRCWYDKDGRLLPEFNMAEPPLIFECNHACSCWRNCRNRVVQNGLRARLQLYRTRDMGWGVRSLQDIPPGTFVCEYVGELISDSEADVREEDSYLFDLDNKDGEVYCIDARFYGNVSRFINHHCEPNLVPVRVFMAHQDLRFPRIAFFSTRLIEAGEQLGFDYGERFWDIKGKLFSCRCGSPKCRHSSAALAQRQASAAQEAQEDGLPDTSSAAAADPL
Summary of the method: as §1

SMILES: COc1cc2nc(N3CCCC3)nc(N(C)CCCCCN3CCCC3)c2cc1OC
- IC50 [1]: > 250 µM
- IC50 [2]: Not Active

SMILES: COc1cc2nc(NC3CCCCC3)nc(NCCCCCN3CCCC3)c2cc1OC
- IC50 [1]: > 250 µM

SMILES: COc1cc2nc(NC3CCCC3)nc(NCCCCCN3CCCC3)c2cc1OC
- IC50 [1]: > 250 µM

SMILES: COc1cc2nc(N3CCCC3)nc(NCCCCCN3CCCC3)c2cc1OC
- IC50 [3]: > 100 µM
- IC50 [4]: > 100 µM
- IC50 [5]: > 100 µM
- IC50 [6]: > 100 µM
- IC50 [7]: > 100 µM
- IC50 [8]: > 100 µM
- IC50 [9]: > 100 µM
- IC50 [10]: > 100 µM
- IC50 [11]: > 100 µM
- IC50 [12]: > 100 µM
- IC50 [13]: > 100 µM
- IC50 [14]: > 100 µM
- IC50 [15]: > 100 µM
- IC50 [16]: > 100 µM
